In ChEMBL document CHEMBL1799938, “Synthesis and identification of new 4-arylidene curcumin analogues as potential anticancer agents targeting nuclear factor-κB signaling pathway” (J Med Chem, 2010):
Calls of active or inactive are those of the source. The rule behind the calls is not given here.

Legend:
[1] = (§1) Inhibition of TNF-alpha-induced NFkappaB nuclear translocation in human A549 cells preincubated for 30 mins before TNFalpha challenge and measured 30 post TNFalpha challenge by fluorescence method; type: cell-based
A549 [2] = assay: Growth inhibition of human A549 cells after 48 hrs by sulforhodamine B assay; type: functional; settings: A549, 48 h
A549 [3] = assay: Growth inhibition of human A549 cells after 72 hrs by alamar blue method; type: functional; settings: A549, 72 h
Method in brief: (§2)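 Cells kept in RPMI with 10% FBS and penicillin/streptomycin at 37°C, 5% CO2. Plated in 384-well format, dosed the next day, then incubated 72 hr before Alamar Blue read-out. GI50 is the concentration lowering viability by 50% versus solvent-vehicle control cells at the end of incubation.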

[4] = biological target: T1, Inhibitor of NF-kappa-B kinase (IKK) (Homo sapiens, UniProt O14920+O15111+Q9Y6K9); assay: Inhibition of IKK in human A549 cells assessed as inhibition of TNF-alpha-induced IkappaB phosphorylation preincubated for 30 mins before TNFalpha challenge; type: cell-based
T1 sequence (O15111 whole entry, one chain of several): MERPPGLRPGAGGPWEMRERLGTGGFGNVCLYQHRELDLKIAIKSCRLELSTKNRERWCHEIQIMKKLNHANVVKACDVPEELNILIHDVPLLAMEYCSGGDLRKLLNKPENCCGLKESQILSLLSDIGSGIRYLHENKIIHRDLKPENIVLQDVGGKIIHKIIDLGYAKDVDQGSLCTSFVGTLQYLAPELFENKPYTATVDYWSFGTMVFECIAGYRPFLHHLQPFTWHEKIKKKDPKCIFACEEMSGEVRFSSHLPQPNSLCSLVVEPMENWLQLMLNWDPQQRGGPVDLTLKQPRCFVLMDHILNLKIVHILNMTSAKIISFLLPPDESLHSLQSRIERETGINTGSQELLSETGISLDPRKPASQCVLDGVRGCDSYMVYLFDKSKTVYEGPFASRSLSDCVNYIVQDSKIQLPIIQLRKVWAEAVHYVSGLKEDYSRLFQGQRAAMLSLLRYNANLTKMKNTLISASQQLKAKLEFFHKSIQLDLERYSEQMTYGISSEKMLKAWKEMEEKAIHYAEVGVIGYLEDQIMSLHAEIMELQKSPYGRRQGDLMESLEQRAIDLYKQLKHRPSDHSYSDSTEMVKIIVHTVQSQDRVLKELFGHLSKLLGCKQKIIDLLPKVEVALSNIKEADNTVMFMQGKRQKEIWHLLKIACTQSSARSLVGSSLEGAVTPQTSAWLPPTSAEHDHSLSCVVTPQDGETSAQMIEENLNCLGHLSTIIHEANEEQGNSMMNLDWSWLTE
T1 sequence (Q9Y6K9 whole entry, one chain of several): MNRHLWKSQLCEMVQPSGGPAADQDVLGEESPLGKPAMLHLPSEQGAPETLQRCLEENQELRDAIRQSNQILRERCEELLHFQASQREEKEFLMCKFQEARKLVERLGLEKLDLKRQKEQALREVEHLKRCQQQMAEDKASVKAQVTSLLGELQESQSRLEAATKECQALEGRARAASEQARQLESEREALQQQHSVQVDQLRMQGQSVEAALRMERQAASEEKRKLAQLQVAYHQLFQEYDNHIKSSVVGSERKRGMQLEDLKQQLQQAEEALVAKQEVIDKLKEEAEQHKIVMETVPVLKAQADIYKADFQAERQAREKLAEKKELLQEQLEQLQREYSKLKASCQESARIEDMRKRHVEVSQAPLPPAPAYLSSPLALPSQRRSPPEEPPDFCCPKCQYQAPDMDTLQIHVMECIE
Method in brief: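 A549 cells pretreated 30 min with compounds before TNFα (10 ng/ml). Whole-cell NP-40 lysates prepared 7 min after TNFα, run on 12.5% SDS-PAGE and Western blotted with anti-pS32 IκB antibody. Membrane then stripped and reprobed for total IκB.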

NCI-H157 = assay: Growth inhibition of human NCI-H157 cells after 72 hrs by alamar blue method; type: functional; settings: NCI-H157, 72 h; method in brief: as §2
[5] = biological target: T2, Inhibitor of nuclear factor kappa-B kinase subunit beta (Homo sapiens) (UniProt O14920); assay: Inhibition of recombinant IKK-beta assessed as inhibition of incorporation of [gamma32P] to GST-IkappaBalpha after 30 mins by scintillation counting
T2 sequence (whole entry): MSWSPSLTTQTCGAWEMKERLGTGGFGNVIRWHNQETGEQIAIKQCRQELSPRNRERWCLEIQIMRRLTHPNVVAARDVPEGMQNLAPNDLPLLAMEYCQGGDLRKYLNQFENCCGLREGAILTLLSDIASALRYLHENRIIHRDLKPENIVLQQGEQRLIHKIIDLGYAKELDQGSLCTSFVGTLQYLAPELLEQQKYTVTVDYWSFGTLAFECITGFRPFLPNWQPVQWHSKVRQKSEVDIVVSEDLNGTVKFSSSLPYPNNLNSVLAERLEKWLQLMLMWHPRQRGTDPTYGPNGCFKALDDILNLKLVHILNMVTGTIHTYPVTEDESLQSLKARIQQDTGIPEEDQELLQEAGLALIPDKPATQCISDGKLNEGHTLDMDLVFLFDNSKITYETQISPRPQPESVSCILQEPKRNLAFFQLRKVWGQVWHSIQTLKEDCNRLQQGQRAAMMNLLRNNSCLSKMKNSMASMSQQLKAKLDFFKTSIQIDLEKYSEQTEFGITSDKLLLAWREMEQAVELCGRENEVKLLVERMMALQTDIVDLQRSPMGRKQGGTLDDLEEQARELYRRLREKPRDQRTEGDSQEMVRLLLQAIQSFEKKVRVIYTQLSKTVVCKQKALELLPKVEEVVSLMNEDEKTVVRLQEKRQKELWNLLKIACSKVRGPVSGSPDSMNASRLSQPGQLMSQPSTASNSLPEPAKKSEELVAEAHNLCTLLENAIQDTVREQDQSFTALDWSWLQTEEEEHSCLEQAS
Method in brief: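 Activated recombinant IKKβ (40 ng) preincubated with compounds 30 min at room temperature in MOPS buffer pH 7.0. Reaction started with Mg-ATP mix (100 μM ATP, 15 mM MgCl2), 5 μg GST-IκBα and 0.5 μCi [γ-32P]ATP in 25 μl, run 30 min at 30°C. Stopped by boiling in SDS buffer, resolved by 12.5% SDS-PAGE, autoradiographed. Excised bands quantified by scintillation counting.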

[6] = Growth inhibition of human NCI-H1944 cells after 72 hrs by alamar blue method; type: functional; settings: NCI-H1944, 72 h; method in brief: as §2
[7] = biological target: T1, Inhibitor of NF-kappa-B kinase (IKK); assay: Inhibition of IKK in human A549 cells assessed as inhibition of TNF-alpha-induced IkappaB degradation at 0.5 to 25 uM preincubated for 4 hrs before TNFalpha challenge measured after 20 mins by Western blot analysis; type: cell-based
Method in brief: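 A549 cells pretreated with compounds at indicated doses, then TNFα (10 ng/ml) added for a further 20 min. Cells lysed in NP-40 buffer (1.0% NP-40, 10 mM Hepes pH 7.4, 150 mM NaCl, phosphatase and protease inhibitors). Equal lysate volumes run on 12.5% SDS-PAGE, transferred to nitrocellulose, milk-blocked, and total IκB detected by Western blot.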

A549 [8] = assay: Anticlonogenic activity against human A549 cells assessed as inhibition of colony formation of cells treated at 0.4 uM with test compound after cell plating and every 3 days thereafter and measured on day 9 after colonies formed by SRB assay; type: functional
Method in brief: (§3)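 A549 cells plated at 200 cells/well, incubated overnight, then exposed to compound or DMSO vehicle; medium and compound renewed every 3 days. On day 9, colonies fixed with 10% TCA for 30 min at 4°C, water-washed, SRB-stained and rinsed with 1% acetic acid. Plates scanned, colonies counted and normalized to DMSO control.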

NCI-H460 = assay: Growth inhibition of human H460 cells after 72 hrs by alamar blue method; type: functional; settings: NCI-H460, 72 h; method in brief: as §2
A549 [9] = assay: Anticlonogenic activity against human A549 cells assessed as inhibition of colony formation of cells treated at 0.2 uM with test compound after cell plating and every 3 days thereafter and measured on day 9 after colonies formed by SRB assay; type: functional; method in brief: as §3
A549 [10] = assay: as §1; type: cell-based
A549 [11] = assay: Anticlonogenic activity against human A549 cells assessed as inhibition of colony formation of cells treated at 4 uM with test compound after cell plating and every 3 days thereafter and measured on day 9 after colonies formed by SRB assay; type: functional, cell-based; method in brief: as §3

| Structure (SMILES) | IC50 [1] | GI50 (A549 [2]) | further results |
| --- | --- | --- | --- |
| COc1ccc(/C=C/C(=O)C(=Cc2ccc(N(C)C)cc2)C(=O)/C=C/c2ccc(OC)c(OC)c2)cc1OC | > 40000 nM | 2620 nM | – |
| COc1cc(/C=C/C(=O)/C=C/c2sccc2C)cc(OC)c1OC | 24300 nM | 9310 nM | – |
| COc1ccc(C=C(C(=O)/C=C/c2ccc(OC)c(OC)c2)C(=O)/C=C/c2ccc(OC)c(OC)c2)c(OC)c1 | 1700 nM | 650 nM | – |
| COc1cc(/C=C/C(=O)C(=CO)C(=O)/C=C/c2ccc(OC(C)=O)c(OC)c2)ccc1OC(C)=O | 39300 nM | > 25000 nM | – |
| Cc1ccc(/C=C/C(=O)/C=C(O)/C=C/c2ccc(C)o2)o1 | 8500 nM | > 25000 nM | – |
| COc1ccc(/C=C/C(=O)/C=C(O)/C=C/c2ccc(OC)c(OC)c2)cc1OC [DIMETHYLCURCUMIN] | > 40000 nM | 5800 nM | – |
| COc1ccc(/C=C/C(=O)/C=C(O)/C=C/c2ccc(OC)cc2)cc1 | > 40000 nM | > 25000 nM | – |
| COc1ccc(/C=C/C(=O)C(=Cc2ccc(C)o2)C(=O)/C=C/c2ccc(OC)c(OC)c2)cc1OC | 2800 nM | 1310 nM | – |
| COc1ccc(/C=C/C(=O)C(=CO)C(=O)/C=C/c2ccc(OC)c(OC)c2)cc1OC | > 40000 nM | > 25000 nM | – |
| COc1ccc(/C=C/C(=O)C(=CO)C(=O)/C=C/c2ccc(OC)cc2)cc1 | > 40000 nM | > 25000 nM | – |
| COc1ccc(/C=C/C(=O)C(=Cc2cc(OC)c(OC)c(OC)c2)C(=O)/C=C/c2ccc(OC)c(OC)c2)cc1OC | 1800 nM | 230 nM | – |
| COc1ccc(/C=C/C(=O)C(=Cc2ccc(O)c(OC)c2)C(=O)/C=C/c2ccc(OC)cc2)cc1 | 3000 nM | 1640 nM | – |
| COc1ccc(/C=C/C(=O)C(=Cc2ccc(OC)c(OC)c2)C(=O)/C=C/c2ccc(OC)cc2)cc1 | 3300 nM | 930 nM | – |
| CCc1ccc(C=C(C(=O)/C=C/c2ccc(O)c(OC)c2)C(=O)/C=C/c2ccc(O)c(OC)c2)cc1 | 1800 nM | 550 nM | – |
| COc1cc(/C=C/C(=O)CC(=O)/C=C/c2ccc(O)c(OC)c2)ccc1O [CURCUMIN] | 9500 nM | 15200 nM | Activity (A549 [11]): Active; GI50 (A549 [3]): 9440 nM; GI50 (NCI-H157): 19200 nM; GI50 [6]: 16200 nM; GI50 (NCI-H460): 12100 nM |
| COc1cc(/C=C/C(=O)/C=C/c2cc(OC)c(OC)c(OC)c2)cc(OC)c1OC | 7900 nM | 550 nM | – |
| COc1cc(/C=C/C(=O)C(=Cc2ccc(F)cc2)C(=O)/C=C/c2ccc(O)c(OC)c2)ccc1O | 2700 nM | 780 nM | – |
| CCc1ccc(C=C(C(=O)/C=C/c2ccc(OC)c(OC)c2)C(=O)/C=C/c2ccc(OC)c(OC)c2)cc1 | 4900 nM | 630 nM | – |
| COc1ccc(/C=C/C(=O)C(=Cc2cc(OC)c(OC)c(OC)c2)C(=O)/C=C/c2ccc(OC)cc2)cc1 | 3800 nM | 1120 nM | – |
| COc1cc(/C=C/C(=O)/C(=C/c2cc(OC)c(OC)c(OC)c2)C(C)=O)cc(OC)c1OC | 4800 nM | 530 nM | – |
| O=C(/C=C(O)/C=C/c1ccco1)/C=C/c1ccco1 | > 40000 nM | > 25000 nM | – |
| COc1cc(/C=C/C(=O)C(=Cc2ccc(OC)c(OC)c2)C(=O)/C=C/c2ccc(O)c(OC)c2)ccc1O | > 40000 nM | 430 nM | – |
| COc1ccc(/C=C/C(=O)/C=C/c2cc(OC)c(OC)c(OC)c2)cc1OC | 9000 nM | 1210 nM | – |

Continued, in another order:

| IC50 [1] | GI50 (A549 [2]) | Structure (SMILES) | further results |
| --- | --- | --- | --- |
| 1500 nM | 670 nM | COc1ccc(/C=C/C(=O)C(=Cc2cccc(OC)c2OC)C(=O)/C=C/c2ccc(OC)c(OC)c2)cc1OC | – |
| 1000 nM | 690 nM | COc1ccc(C=C(C(=O)/C=C/c2ccc(O)c(OC)c2)C(=O)/C=C/c2ccc(O)c(OC)c2)c(OC)c1 | – |
| 1700 nM | 420 nM | COc1cc(/C=C/C(=O)C(=Cc2cccc(OC)c2OC)C(=O)/C=C/c2ccc(O)c(OC)c2)ccc1O | GI50 (A549 [3]): 930 nM; IC50 [4]: 5000 nM; GI50 (NCI-H157): 530 nM; inhibition [5]: Dose-dependent effect; GI50 [6]: 330 nM; inhibition [7]: Active; inhibition at 0.4 µM (A549 [8]): 50%; GI50 (NCI-H460): 300 nM |
| 1500 nM | 310 nM | COc1ccc(C=C(C(=O)/C=C/c2ccc(OC)c(OC)c2)C(=O)/C=C/c2ccc(OC)c(OC)c2)cc1OC | – |
| 1400 nM | 360 nM | COc1cc(/C=C/C(=O)C(=Cc2cccc(F)c2)C(=O)/C=C/c2ccc(O)c(OC)c2)ccc1O | – |
| 1000 nM | 530 nM | COc1cc(C=C(C(=O)/C=C/c2ccc(OC)c(OC)c2)C(=O)/C=C/c2ccc(OC)c(OC)c2)ccc1O | GI50 (A549 [3]): 720 nM; inhibition at 0.2 µM (A549 [9]): 50%; IC50 [4]: 2800 nM; GI50 (NCI-H157): 160 nM; inhibition [5]: Dose-dependent effect; GI50 [6]: 70 nM; inhibition [7]: Active; GI50 (NCI-H460): 130 nM |
| 1500 nM | 530 nM | COc1ccc(OC)c(C=C(C(=O)/C=C/c2ccc(OC)c(OC)c2)C(=O)/C=C/c2ccc(OC)c(OC)c2)c1 | – |
| 1100 nM | 550 nM | COc1ccc(/C=C/C(=O)C(=Cc2ccc(F)cc2)C(=O)/C=C/c2ccc(OC)c(OC)c2)cc1OC | GI50 (A549 [3]): 700 nM; inhibition at 0.2 µM (A549 [9]): 50%; IC50 [4]: 2200 nM; inhibition (A549 [10]): Dose-dependent effect; GI50 (NCI-H157): 280 nM; inhibition [5]: Dose-dependent effect; GI50 [6]: 280 nM; inhibition [7]: Active; GI50 (NCI-H460): 270 nM |
| 1300 nM | 640 nM | COc1cccc(C=C(C(=O)/C=C/c2ccc(O)c(OC)c2)C(=O)/C=C/c2ccc(O)c(OC)c2)c1 | – |
| 1000 nM | 2000 nM | COc1cc(C=C(C(=O)/C=C/c2ccc(O)c(OC)c2)C(=O)/C=C/c2ccc(O)c(OC)c2)ccc1O | – |
| 1300 nM | 580 nM | COc1ccc(/C=C/C(=O)C(=Cc2cccc(F)c2)C(=O)/C=C/c2ccc(OC)c(OC)c2)cc1OC | – |
| 1400 nM | 670 nM | COc1ccc(OC)c(C=C(C(=O)/C=C/c2ccc(O)c(OC)c2)C(=O)/C=C/c2ccc(O)c(OC)c2)c1 | – |
| 1000 nM | 370 nM | COc1ccc(C=C(C(=O)/C=C/c2cc(OC)c(OC)c(OC)c2)C(=O)/C=C/c2cc(OC)c(OC)c(OC)c2)cc1OC | – |
| 1400 nM | 420 nM | COc1ccc(/C=C/C(=O)C(=Cc2ccc(O)cc2)C(=O)/C=C/c2ccc(OC)c(OC)c2)cc1OC | – |
